Measured values as given in ChEMBL document CHEMBL1132114, “Chemical syntheses and biological studies on dimeric chimeras of oxytocin and the V(2)-antagonist, d(CH(2))(5)[D-Ile(2), Ile(4)]arginine vasopressin” (J Med Chem, 1999).

How the values were obtained:
[1] = system: Rattus norvegicus; test: In vivo pressor response in rats; type: functional
How it was run: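 Vasopressor test in phenoxybenzamine-treated male Wistar rats against a synthetic arginine vasopressin standard. Activity came from comparing threshold doses of standard and analogue on dose–response curves. Averages of 3–5 experiments.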

[2] = system: Rattus norvegicus; test: Excreted total K+ in 4% water loaded rats after administration of the compound; type: functional, organism-based
How it was run: (§1)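 Conscious male Wistar rats fasted 16 h, given either no water load or tap water at 4% of body weight by stomach catheter; compound given subcutaneously at 50 nmol/kg right after loading. Rats kept in individual metabolic cages, urine collected over 5 h; total Na+ and K+ measured by flame spectrophotometry. Groups of 4–5 rats, 2–3 independent days; mean ± SEM.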

[3] = system: Rattus norvegicus; test: In vivo uterotonic activity in rats; type: functional
How it was run: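 In vivo uterotonic test in Wistar rats estrogenized 24–48 h before the experiment, with compounds given intravenously. Synthetic oxytocin served as standard. Activity came from comparing threshold doses on dose–response curves. Averages of 3–5 experiments, in IU/mg.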

[4] = system: Rattus norvegicus; test: Volume of excreted urine in 5 hr after administration in 0% water loaded rats; type: functional
How it was run: (§2)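 Fasted (16 h) conscious male Wistar rats, without water load or loaded by stomach catheter with tap water at 4% of body weight, then dosed subcutaneously at 50 nmol/kg (saline control). Urine collected in individual metabolic cages and total volume recorded over 5 h. Groups of 4–5 rats, 2–3 independent days; mean ± SEM.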

[5] = organism: Rattus norvegicus; test: diuresis half-time in 4% water loaded rats; type: functional, organism-based
How it was run: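 After a 16-h fast, conscious male Wistar rats received tap water at 4% of body weight by stomach catheter, then compound subcutaneously at 50 nmol/kg. Urine output followed every 15 min for 5 h in metabolic cages. Half-time taken as the time at which half the water load was excreted. Mean ± SEM.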

[6] = system: Rattus norvegicus; test: Excreted total K+ in 0% water loaded rats after administration of the compound; type: functional, organism-based; how it was run: as §1
[7] = organism: Rattus norvegicus; test: In vitro uterotonic activity was determined; type: functional
How it was run: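 Uterine preparations from Wistar rats estrogenized 24–48 h beforehand were tested in vitro without magnesium ions. Synthetic oxytocin served as standard. Single or cumulative dose–response curves were built, and activity was obtained by comparing threshold doses of standard and analogue. Averages of 3–5 experiments, in IU/mg.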

[8] = system: Rattus norvegicus; test: Excreted total Na+ in 0% water loaded rats after administration of the compound; type: functional; how it was run: as §1
[9] = system: Rattus norvegicus; test: In vivo antidiuretic in anesth rats; type: functional, Urine
[10] = system: Rattus norvegicus; test: Excreted total Na+ in 4% water loaded rats after administration of the compound; type: functional; how it was run: as §1
[11] = system: Rattus norvegicus; test: Volume of excreted urine in 5 hr after administration in 4% water loaded rats; type: functional; how it was run: as §2
[12] = system: Rattus norvegicus; test: In vivo antidiuretic in conscious rats; type: functional, Urine
How it was run: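 Modified Burn test in conscious male Wistar rats fasted 16 h and loaded orally by catheter with tap water (4% of body weight). Compounds or saline injected subcutaneously at 1–100 nmol/kg. Urine collected over 5 h in metabolic cages. Groups of 4–5 rats; each dose run in 2–3 independent experiments.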

[13] = system: Rattus norvegicus; test: Volume of excreted urine in 5 h after administration in 0% water loaded rats; type: functional; how it was run: as §2

Compound | Pressor response [1] [IU mg-1] | K [2] [µmol] | Uterotonic activity [3] [IU mg-1] | Volume of urine [4] [mL] | T1/2 [5] [h] | K [6] [µmol] | Uterotonic activity [7] [IU mg-1] | Na [8] [µmol] | Antidiuretic activity [9] [IU mg-1] | Na [10] [µmol] | Volume of urine [11] [mL] | Antidiuretic activity [12] [%] | Volume of urine [13] [mL]
CC[C@H](C)[C@@H]1NC(=O)[C@H](Cc2ccc(O)cc2)NC(=O)[C@@H](N)CSSC[C@@H](C(=O)N2CCC[C@H]2C(=O)N[C@@H](CC(C)C)C(=O)NCC(N)=O)NC(=O)[C@H](CC(N)=O)NC(=O)[C@H](CCC(N)=O)NC1=O [OXYTOCIN] | 4.5 | 287 | 450 | 4.8 | 2.97 | 202 | 450 | 563 | 5 | 773 | 11.3 | 100 | 
CC[C@@H](C)[C@H]1NC(=O)CC2(CCCCC2)SSC[C@@H](C(=O)N2CCC[C@@H]2C(=O)N[C@@H](CC(C)C)C(=O)NCC(N)=O)NC(=O)[C@H](CC(N)=O)NC(=O)[C@H](CCC(N)=O)NC(=O)[C@H]([C@@H](C)CC)NC(=O)[C@H](Cc2ccc(O)cc2)NC(=O)[C@@H](N)CSSC[C@H](C(=O)N2CCC[C@@H]2C(=O)N[C@H](CCCN=C(N)N)C(=O)NCC(N)=O)NC(=O)[C@@H](CC(N)=O)NC(=O)[C@@H]([C@H](C)CC)NC(=O)[C@@H](Cc2ccccc2)NC1=O |  | 123 |  |  | 0.817 | 200 |  |  |  |  |  |  | 
CC[C@@H](C)[C@H]1NC(=O)CC2(CCCCC2)SSC[C@H](N)C(=O)N[C@@H](Cc2ccc(O)cc2)C(=O)N[C@@H]([C@@H](C)CC)C(=O)N[C@@H](CCC(N)=O)C(=O)N[C@@H](CC(N)=O)C(=O)N[C@H](C(=O)N2CCC[C@H]2C(=O)N[C@@H](CC(C)C)C(=O)NCC(N)=O)CSSC[C@@H](C(=O)N2CCC[C@H]2C(=O)N[C@@H](CCCN=C(N)N)C(=O)NCC(N)=O)NC(=O)[C@H](CC(N)=O)NC(=O)[C@H]([C@@H](C)CC)NC(=O)[C@H](Cc2ccccc2)NC1=O | 0 |  | 1.1 |  |  |  | 0.22 | 762 |  | 375 | 14.2 |  | 9.4
CC[C@H](C)[C@@H]1NC(=O)CC2(CCCCC2)SSC[C@H](N)C(=O)N[C@@H](Cc2ccc(O)cc2)C(=O)N[C@@H]([C@@H](C)CC)C(=O)N[C@@H](CCC(N)=O)C(=O)N[C@@H](CC(N)=O)C(=O)N[C@H](C(=O)N2CCC[C@@H]2C(=O)N[C@@H](CC(C)C)C(=O)NCC(N)=O)CSSC[C@@H](C(=O)N2CCC[C@H]2C(=O)N[C@@H](CCCN=C(N)N)C(=O)NCC(N)=O)NC(=O)[C@H](CC(N)=O)NC(=O)[C@H]([C@@H](C)CC)NC(=O)[C@H](Cc2ccccc2)NC1=O |  | 162 |  |  | 0.7 | 217 |  |  |  |  |  |  | 
CC[C@@H](C)[C@H]1NC(=O)CC2(CCCCC2)SSC[C@@H](C(=O)N2CCC[C@H]2C(=O)N[C@@H](CC(C)C)C(=O)NCC(N)=O)NC(=O)[C@H](CC(N)=O)NC(=O)[C@H](CCC(N)=O)NC(=O)[C@H]([C@@H](C)CC)NC(=O)[C@H](Cc2ccc(O)cc2)NC(=O)[C@@H](N)CSSC[C@@H](C(=O)N2CCC[C@H]2C(=O)N[C@@H](CCCN=C(N)N)C(=O)NCC(N)=O)NC(=O)[C@H](CC(N)=O)NC(=O)[C@H]([C@@H](C)CC)NC(=O)[C@H](Cc2ccccc2)NC1=O | 0 |  | 0.8 |  |  |  | 0.8 | 358 |  | 480 | 13.1 |  | 6.3
CC[C@@H](C)[C@H]1NC(=O)[C@H](Cc2ccc(O)cc2)NC(=O)[C@@H](N)CSSC[C@@H](C(=O)N2CCC[C@@H]2C(=O)N[C@@H](CC(C)C)C(=O)NCC(N)=O)NC(=O)[C@H](CC(N)=O)NC(=O)[C@@H](CCC(N)=O)NC(=O)[C@H]([C@@H](C)CC)NC(=O)[C@@H](Cc2ccc(O)cc2)NC(=O)[C@H](N)CSSC[C@H](C(=O)N2CCC[C@H]2C(=O)N[C@H](CC(C)C)C(=O)NCC(N)=O)NC(=O)[C@@H](CC(N)=O)NC(=O)[C@H](CCC(N)=O)NC1=O |  | 231 |  |  | 3.47 |  |  |  |  |  |  |  | 
CC[C@H](C)[C@@H]1NC(=O)[C@H](Cc2ccc(O)cc2)NC(=O)[C@@H](N)CSSC[C@@H](C(=O)N2CCC[C@H]2C(=O)N[C@@H](CC(C)C)C(=O)NCC(N)=O)NC(=O)[C@H](CC(N)=O)NC(=O)[C@H](CCC(N)=O)NC(=O)[C@H]([C@@H](C)CC)NC(=O)[C@H](Cc2ccc(O)cc2)NC(=O)[C@@H](N)CSSC[C@@H](C(=O)N2CCC[C@H]2C(=O)N[C@@H](CC(C)C)C(=O)NCC(N)=O)NC(=O)[C@H](CC(N)=O)NC(=O)[C@H](CCC(N)=O)NC1=O [OXYTOCIN DIMER] | 0.5 |  | 13.8 |  |  |  | 1.37 |  |  | 1150 | 6.4 | ~10 | 
